Measurements reported in ChEMBL document CHEMBL1121447, “Pronounced pharmacological differences arising from minor structural changes in conformationally defined amphetamine analogues. Comparative evaluation of endo- and exo-2-amino- and endo- and exo-2-(methylamino)benzobicyclo[2.2.1]heptene and -benzobicylco[2.2.2]octene analogues. Conformationally …” (J Med Chem, 1980).

Assays:
Type in all cases: functional, organism-based
[1] = organism: Rattus norvegicus; assay: Effective concentration was measured for the release of accumulated [3H]dopamine from chopped striatum of rat
How it was run: (§1)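 Chopped rat cortex (NE) or corpus striatum (DA) from untreated rats loaded with 10^-6 M [3H]NE or [3H]dopamine, then washed. Exposed to drug (10^-7 to 10^-3 M) for 30 min, then centrifuged. Amines separated from deaminated metabolites on Dowex 50 Na+ and counted by scintillation with recovery correction. Release = % of total label found in medium. EC50 = half-maximal concentration; 3-4 experiments.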

[2] = organism: Rattus norvegicus; assay: Inhibitory concentration against uptake of [3H]NE into chopped cerebral cortical tissue from rat brain
How it was run: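 Chopped rat cerebral cortex preincubated 10 min at 37 °C in physiological salt solution (95% O2-5% CO2) with drug at 10^-8 to 10^-3 M. [3H]NE then added to 10^-7 M final. Uptake stopped by centrifugation. Tissue ethanol extract and medium counted by scintillation. Inhibition taken as % of control; 3-4 experiments.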

[3] = organism: Rattus norvegicus; assay: Effective concentration was measured for the release of accumulated [3H]NE from chopped cortex of rat; how it was run: as §1

Structure (SMILES)	EC50 [1] [µM]	IC50 [2] [µM]	EC50 [3] [µM]	EC50 ([1]; Rattus norvegicus) [µM]	IC50 ([2]; Rattus norvegicus, Brain) [µM]	EC50 ([3]; Rattus norvegicus) [µM]
CNC1CC2CCC1c1ccccc12 (stereo in doubt; 1b)	185	0.8	178	–	–	–
NC1CC2CCC1c1ccccc12 (stereo in doubt; 1a)	192	0.8	147	–	–	–
NC1CC2CCC1c1ccccc12 (stereo in doubt; 2a)	681	39	1000	–	–	–
CNC1CC2CCC1c1ccccc12 (stereo in doubt; 2b)	> 1000	48	> 1000	–	–	–
CNC1CC2CC1c1ccccc12 (stereo in doubt; 4b)	> 1000	369	> 1000	–	–	–
C[C@@H](N)Cc1ccccc1 [LEVAMFETAMINE]	–	–	–	61	0.5	1.7
N[C@@H]1CC2C[C@@H]1c1ccccc12	–	–	–	185	1.1	16
C[C@H](N)Cc1ccccc1 [DEXTROAMPHETAMINE]	–	–	–	11	0.2	0.8
N[C@H]1CC2C[C@@H]1c1ccccc12	–	–	–	794	100	630
CNC1CC2CC1c1ccccc12 (stereo in doubt; 3b)	271	1.8	450	–	–	–
